Assay results taken from paper PMC4059252 (Journal of Medicinal Chemistry, 2014).

Assay: Metal cation competition
Format: physicochemical
In short: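 200 μM ligand (1 mL) was labelled with 30–50 μCi neutralised 89Zr for 1 h at room temperature, and complete labelling was confirmed by radio-TLC. 200 μL aliquots were mixed with 200 μL 1 mM metal salt (e.g. CoCl2) at pH 7.4 and incubated at 37 °C with agitation. Radio-TLC at 1 h, 1, 5, 7 d gave % intact complex. Mean and SD from two experiment sets.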

^89Zr^4+ released (after 7 days of incubation with FeCl3): > 50%
^89Zr^4+ released (in the presence of Ga^3+): ~9%
Compound: CC(=O)N(O)CCCCCNC(=O)CCC(=O)N(O)CCCCCNC(=O)CCC(=O)N(O)CCCCCN [DFO, desferrioxamine B]
